According to ChEMBL document CHEMBL1145471, “Small molecule regulators of autophagy identified by an image-based high-throughput screen” (Proc Natl Acad Sci U S A, 2007):

system: H4; experiment: Increase in light chain 3-GFP+ autophagosome vesicle number per cell in human H4 cells at 5.2 uM after 24 hrs by high throughput fluorescence microscopy relative to control; assay type: functional
Summary of the method: (§1)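 H4 cells stably expressing LC3-GFP were grown in DMEM with 10% FBS and 2 mM L-glutamine at 37°C, 5% CO2. They were exposed to each compound for 24 h, with DMSO as negative and rapamycin as positive control. Cells were then fixed in 4% paraformaldehyde and stained with 3 μg/ml DAPI. High-throughput fluorescence imaging scored LC3-GFP spot number, size and intensity, expressed relative to DMSO. Mean ± SD of triplicates; experiments repeated three times.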

SMILES | Activity [%]
CN(CCc1ccc(Cl)c(Cl)c1)CC(O)COc1ccc(NS(C)(=O)=O)cc1 (stereo unspecified) | 166.24
CC[C@H]1[C@@H]2C=C[C@H]3[C@@H](C[C@H]4/C=C/C(=O)C5=C[C@H](CCCNC(=O)/C=C\C[C@H]34)NC5=O)[C@H]2C[C@H]1C [IKARUGAMYCIN] | 75.79
Fc1ccc(C(c2ccc(F)cc2)N2CCN(C/C=C/c3ccccc3)CC2)cc1 [FLUNARIZINE] | 155.03
COc1ccc(CCN(C)CCC[C@](C#N)(c2ccc(OC)c(OC)c2)C(C)C)cc1OC [VERAPAMIL] | 168.55
CC(/C=C/C(=O)NO)=C\[C@@H](C)C(=O)c1ccc(N(C)C)cc1 [TRICHOSTATIN] | 636.52
C=C1[C@@H](C)[C@H]2[C@H](Cc3ccccc3)NC(=O)[C@]23OC(=O)/C=C/[C@H](O)CCC[C@@H](C)C/C=C/[C@H]3[C@@H]1O [CYTOCHALASIN B] | 208.73

system: H4; experiment: Induction of light chain 3-GFP level in human H4 cells at 6.2 uM after 24 hrs by high throughput fluorescence microscopy relative to control; assay type: functional
Summary of the method: (§2)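 H4 cells stably expressing LC3-GFP, grown in DMEM with 10% FBS, penicillin/streptomycin and 2 mM L-glutamine at 37°C, 5% CO2. Cells were seeded in 96-well plates and exposed to library compounds at 3–12 μM for 24 h, then fixed in 4% paraformaldehyde and stained with 3 μg/ml DAPI. LC3-GFP spot number, size and intensity were measured by high-throughput fluorescence microscopy and expressed relative to DMSO. Triplicates, mean ± SD.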

SMILES | Activity [%]
COc1ccc(CCCOC(Cn2ccnc2)c2ccc(OC)cc2)cc1 (stereo unspecified) | 42.96

system: H4; experiment: Increase in light chain 3-GFP+ autophagosome vesicle intensity per cell in human H4 cells at 6.2 uM after 24 hrs by high throughput fluorescence microscopy relative to control; assay type: functional; summary of the method: as §1

SMILES | Activity [%]
COc1ccc(CCCOC(Cn2ccnc2)c2ccc(OC)cc2)cc1 (stereo unspecified) | 285.59

system: H4; experiment: Effect on FYVE-RFP+ vesicle intensity per cell in human H4 cells after 2 hrs relative to control; assay type: functional; parameters: concentration or dose not given beside the values
Summary of the method: (§3)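 H4 cells stably expressing FYVE-RFP (H4-FYVE), grown in DMEM with 10% FBS, penicillin/streptomycin and 2 mM L-glutamine at 37°C, 5% CO2, seeded in 96-well plates and exposed to compound. Fixed in 4% paraformaldehyde, nuclei stained with 3 μg/ml DAPI, FYVE-RFP+ vesicles quantified by high-throughput fluorescence microscopy against DMSO control. Triplicate wells, mean ± SD.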

SMILES | Activity [%]
CN(CCc1ccc(Cl)c(Cl)c1)CC(O)COc1ccc(NS(C)(=O)=O)cc1 (stereo unspecified) | 68.06

system: H4; experiment: Increase in long-lived protein degradation in human H4 cells after 1 hr relative to control; assay type: functional; parameters: concentration or dose not given beside the values

SMILES | Activity [%]
O=C1Nc2ccccc2/C1=C1/Nc2ccccc2C1=O [INDIRUBIN] | 105.91
CN(CCc1ccc(Cl)c(Cl)c1)CC(O)COc1ccc(NS(C)(=O)=O)cc1 (stereo unspecified) | 95.15
Fc1ccc(C(c2ccc(F)cc2)N2CCN(C/C=C/c3ccccc3)CC2)cc1 [FLUNARIZINE] | 97.33
COc1ccc(CCN(C)CCC[C@](C#N)(c2ccc(OC)c(OC)c2)C(C)C)cc1OC [VERAPAMIL] | 103.33

system: H4; experiment: Increase in long-lived protein degradation in human H4 cells after 4 hrs relative to control; assay type: functional; parameters: concentration or dose not given beside the values

SMILES | Activity [%]
O=C1Nc2ccccc2/C1=C1/Nc2ccccc2C1=O [INDIRUBIN] | 95.3
CN(CCc1ccc(Cl)c(Cl)c1)CC(O)COc1ccc(NS(C)(=O)=O)cc1 (stereo unspecified) | 91.75
Fc1ccc(C(c2ccc(F)cc2)N2CCN(C/C=C/c3ccccc3)CC2)cc1 [FLUNARIZINE] | 93.65
COc1ccc(CCN(C)CCC[C@](C#N)(c2ccc(OC)c(OC)c2)C(C)C)cc1OC [VERAPAMIL] | 97.84

system: H4; experiment: Increase in light chain 3-GFP+ autophagosome vesicle intensity per cell in human H4 cells at 5.2 uM after 24 hrs by high throughput fluorescence microscopy relative to control; assay type: functional; summary of the method: as §1

SMILES | Activity [%]
CN(CCc1ccc(Cl)c(Cl)c1)CC(O)COc1ccc(NS(C)(=O)=O)cc1 (stereo unspecified) | 222.83
CC[C@H]1[C@@H]2C=C[C@H]3[C@@H](C[C@H]4/C=C/C(=O)C5=C[C@H](CCCNC(=O)/C=C\C[C@H]34)NC5=O)[C@H]2C[C@H]1C [IKARUGAMYCIN] | 172.85
Fc1ccc(C(c2ccc(F)cc2)N2CCN(C/C=C/c3ccccc3)CC2)cc1 [FLUNARIZINE] | 203.66
COc1ccc(CCN(C)CCC[C@](C#N)(c2ccc(OC)c(OC)c2)C(C)C)cc1OC [VERAPAMIL] | 238.6
CC(/C=C/C(=O)NO)=C\[C@@H](C)C(=O)c1ccc(N(C)C)cc1 [TRICHOSTATIN] | 1649.69
C=C1[C@@H](C)[C@H]2[C@H](Cc3ccccc3)NC(=O)[C@]23OC(=O)/C=C/[C@H](O)CCC[C@@H](C)C/C=C/[C@H]3[C@@H]1O [CYTOCHALASIN B] | 286.43

system: H4; experiment: Induction of light chain 3-GFP level in human H4 cells at 5.2 uM after 24 hrs by high throughput fluorescence microscopy relative to control; assay type: functional; summary of the method: as §2

SMILES | Activity [%]
CN(CCc1ccc(Cl)c(Cl)c1)CC(O)COc1ccc(NS(C)(=O)=O)cc1 (stereo unspecified) | 135.28
CC[C@H]1[C@@H]2C=C[C@H]3[C@@H](C[C@H]4/C=C/C(=O)C5=C[C@H](CCCNC(=O)/C=C\C[C@H]34)NC5=O)[C@H]2C[C@H]1C [IKARUGAMYCIN] | 50.16
Fc1ccc(C(c2ccc(F)cc2)N2CCN(C/C=C/c3ccccc3)CC2)cc1 [FLUNARIZINE] | 104.67
COc1ccc(CCN(C)CCC[C@](C#N)(c2ccc(OC)c(OC)c2)C(C)C)cc1OC [VERAPAMIL] | 132.44
CC(/C=C/C(=O)NO)=C\[C@@H](C)C(=O)c1ccc(N(C)C)cc1 [TRICHOSTATIN] | 40.15
C=C1[C@@H](C)[C@H]2[C@H](Cc3ccccc3)NC(=O)[C@]23OC(=O)/C=C/[C@H](O)CCC[C@@H](C)C/C=C/[C@H]3[C@@H]1O [CYTOCHALASIN B] | 30.58

system: H4; experiment: Decrease in FYVE-RFP+ vesicle intensity per cell in human H4 cells after 8 hrs relative to control; assay type: functional; parameters: concentration or dose not given beside the values; scale not given: the % may be the effect or the level left; summary of the method: as §3

SMILES | Activity [%]
O=C1Nc2ccccc2/C1=C1/Nc2ccccc2C1=O [INDIRUBIN] | 59.18
Fc1ccc(C(c2ccc(F)cc2)N2CCN(C/C=C/c3ccccc3)CC2)cc1 [FLUNARIZINE] | 48.6
O=c1cc(N2CCOCC2)oc2c(-c3ccccc3)cccc12 [LY-294002] | 11.09

system: H4; experiment: Increase in light chain 3-GFP+ autophagosome vesicle area per cell in human H4 cells at 6.2 uM after 24 hrs by high throughput fluorescence microscopy relative to control; assay type: functional
Summary of the method: (§4)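 H4 cells stably expressing LC3-GFP, seeded in 96-well plates and exposed to compound for 24 h; screening concentrations were 3–12 μM, with rapamycin 0.22 μM and bafilomycin A1 0.40 μM. Cells fixed in 4% paraformaldehyde and stained with 3 μg/ml DAPI. Number, size and intensity of LC3-GFP spots measured by high-throughput fluorescence microscopy and expressed as percent of DMSO-treated wells. Rapamycin was the positive control. Triplicate wells, mean ± SD; experiments repeated three times.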

SMILES | Activity [%]
COc1ccc(CCCOC(Cn2ccnc2)c2ccc(OC)cc2)cc1 (stereo unspecified) | 209.11

system: H4; experiment: Increase in light chain 3-GFP+ autophagosome vesicle area per cell in human H4 cells at 5.2 uM after 24 hrs by high throughput fluorescence microscopy relative to control; assay type: functional; summary of the method: as §4

SMILES | Activity [%]
CN(CCc1ccc(Cl)c(Cl)c1)CC(O)COc1ccc(NS(C)(=O)=O)cc1 (stereo unspecified) | 192.05
CC[C@H]1[C@@H]2C=C[C@H]3[C@@H](C[C@H]4/C=C/C(=O)C5=C[C@H](CCCNC(=O)/C=C\C[C@H]34)NC5=O)[C@H]2C[C@H]1C [IKARUGAMYCIN] | 107.27
Fc1ccc(C(c2ccc(F)cc2)N2CCN(C/C=C/c3ccccc3)CC2)cc1 [FLUNARIZINE] | 179.26
COc1ccc(CCN(C)CCC[C@](C#N)(c2ccc(OC)c(OC)c2)C(C)C)cc1OC [VERAPAMIL] | 200.63
CC(/C=C/C(=O)NO)=C\[C@@H](C)C(=O)c1ccc(N(C)C)cc1 [TRICHOSTATIN] | 864.85
C=C1[C@@H](C)[C@H]2[C@H](Cc3ccccc3)NC(=O)[C@]23OC(=O)/C=C/[C@H](O)CCC[C@@H](C)C/C=C/[C@H]3[C@@H]1O [CYTOCHALASIN B] | 247.77

system: H4; experiment: Increase in light chain 3-GFP+ autophagosome vesicle number per cell in human H4 cells at 6.2 uM after 24 hrs by high throughput fluorescence microscopy relative to control; assay type: functional; summary of the method: as §1

SMILES | Activity [%]
COc1ccc(CCCOC(Cn2ccnc2)c2ccc(OC)cc2)cc1 (stereo unspecified) | 179.88

system: H4; experiment: Effect on FYVE-RFP+ vesicle intensity per cell in human H4 cells after 4 hrs relative to control; assay type: functional; parameters: concentration or dose not given beside the values; summary of the method: as §3

SMILES | Activity [%]
CN(CCc1ccc(Cl)c(Cl)c1)CC(O)COc1ccc(NS(C)(=O)=O)cc1 (stereo unspecified) | 71.97

system: H4; experiment: Increase in long-lived protein degradation in human H4 cells after 24 hrs relative to control; assay type: functional; parameters: concentration or dose not given beside the values

SMILES | Activity [%]
O=C1Nc2ccccc2/C1=C1/Nc2ccccc2C1=O [INDIRUBIN] | 100.5
CN(CCc1ccc(Cl)c(Cl)c1)CC(O)COc1ccc(NS(C)(=O)=O)cc1 (stereo unspecified) | 96.25
Fc1ccc(C(c2ccc(F)cc2)N2CCN(C/C=C/c3ccccc3)CC2)cc1 [FLUNARIZINE] | 113.6
COc1ccc(CCN(C)CCC[C@](C#N)(c2ccc(OC)c(OC)c2)C(C)C)cc1OC [VERAPAMIL] | 94.39

system: H4; experiment: Increase in long-lived protein degradation in human H4 cells after 2 hrs relative to control; assay type: functional; parameters: concentration or dose not given beside the values

SMILES | Activity [%]
O=C1Nc2ccccc2/C1=C1/Nc2ccccc2C1=O [INDIRUBIN] | 94.5
CN(CCc1ccc(Cl)c(Cl)c1)CC(O)COc1ccc(NS(C)(=O)=O)cc1 (stereo unspecified) | 86.27
Fc1ccc(C(c2ccc(F)cc2)N2CCN(C/C=C/c3ccccc3)CC2)cc1 [FLUNARIZINE] | 107.1
COc1ccc(CCN(C)CCC[C@](C#N)(c2ccc(OC)c(OC)c2)C(C)C)cc1OC [VERAPAMIL] | 114.92

system: H4; experiment: Decrease in FYVE-RFP+ vesicle intensity per cell in human H4 cells after 2 hrs relative to control; assay type: functional; parameters: concentration or dose not given beside the values; scale not given: the % may be the effect or the level left; summary of the method: as §3

SMILES | Activity [%]
O=C1Nc2ccccc2/C1=C1/Nc2ccccc2C1=O [INDIRUBIN] | 73.16
Fc1ccc(C(c2ccc(F)cc2)N2CCN(C/C=C/c3ccccc3)CC2)cc1 [FLUNARIZINE] | 53.92
O=c1cc(N2CCOCC2)oc2c(-c3ccccc3)cccc12 [LY-294002] | 24.99

system: H4; experiment: Effect on FYVE-RFP+ vesicle intensity per cell in human H4 cells after 8 hrs relative to control; assay type: functional; parameters: concentration or dose not given beside the values; summary of the method: as §3

SMILES | Activity [%]
CN(CCc1ccc(Cl)c(Cl)c1)CC(O)COc1ccc(NS(C)(=O)=O)cc1 (stereo unspecified) | 66.35

system: H4; experiment: Decrease in FYVE-RFP+ vesicle intensity per cell in human H4 cells after 4 hrs relative to control; assay type: functional; parameters: concentration or dose not given beside the values; scale not given: the % may be the effect or the level left; summary of the method: as §3

SMILES | Activity [%]
O=C1Nc2ccccc2/C1=C1/Nc2ccccc2C1=O [INDIRUBIN] | 35.1
Fc1ccc(C(c2ccc(F)cc2)N2CCN(C/C=C/c3ccccc3)CC2)cc1 [FLUNARIZINE] | 44.48
O=c1cc(N2CCOCC2)oc2c(-c3ccccc3)cccc12 [LY-294002] | 14.79
